Experimental data as given in article PMC8427777 (ACS Omega, 2021).
Entries after “also recorded” stand apart in the source; their conditions may differ. Like-named read-outs stand apart in the source and are kept apart here. acyl = not defined here

How the values were obtained:
C5a = experiment: Effect of prednisone on SR3–C5a interaction by CD; type: binding, human; details: 0.5 μM PDN, 0.35 μM SR3, 0.1 μM C5a, PBS, 25 °C; preliminary
recombinant human C5a [1] = target: T1, recombinant human C5a (Homo sapiens, UniProt P01031); experiment: Two-site CD study: ECL2 peptide; type: binding
T1 sequence (P01031 678-751 limits assumed): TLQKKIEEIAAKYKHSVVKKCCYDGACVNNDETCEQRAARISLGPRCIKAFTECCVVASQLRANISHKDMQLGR
Method in brief: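 Two-site CD: 0.1 μM recombinant human C5a was preincubated with 0.5 μM NT-peptide, then titrated with 0–1 μM ECL2 peptide. Far-UV CD was run at 25°C in 1× PBS (pH ∼ 7.4), with at least three scans (1 s time constant, 1 nm step). Each sample was prepared and read separately, and the signal of the corresponding free peptides was subtracted.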

recombinant human C5a [2] = target: T1, recombinant human C5a; experiment: Two-site fluorescence study: ECL2 peptide; type: binding; details: 0.5–1 μM SR1
Method in brief: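 Two-site fluorescence: 0.1 μM C5a was preincubated with 0.5 μM NT-peptide and titrated with 0–1 μM ECL2 peptide. Readings were taken in 1× PBS (pH ∼ 7.4) at 25°C, with excitation at 278–280 nm, emission at 290–450 nm and 5 nm slits. Three scans were averaged and the free-peptide signal was subtracted.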

[3] = up to 100 μM, in solution; ref not given ("has been reported"); cited from earlier work
recombinant human C5a [4] = target: T1, recombinant human C5a; experiment: CD titration of NT-peptides against recombinant human C5a; type: binding
Method in brief: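 Far-UV CD at 25°C in filtered, degassed 1× PBS (pH ∼ 7.4). Recombinant human C5a was held at 0.1 μM and NT-peptides (native Met1-Lys28 sequence or mutants) at 0–1 μM. Samples were incubated ≥1 h at 4°C, each prepared and read separately, with at least three scans (1 s time constant, 1 nm step). Free-peptide signal was subtracted, and data were converted to mean residue ellipticity, normalized and fitted by nonlinear regression for affinity.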

[5] = Conformational analysis of free peptides by CD; type: physicochemical; details: 1 μM, PBS pH ∼7.4, 25 °C; compared with SR3
[6] = Intrinsic tyrosine fluorescence of free peptides; type: physicochemical; details: at the working concentrations, 1× PBS pH ∼ 7.4, 25 °C
recombinant human C5a [7] = target: T2, recombinant human C5a (human, UniProt P01031 678-751); experiment: circular dichroism titration + other fluorescence titration
T2 sequence (looked up): T1 sequence (P01031 678-751 limits assumed)

COVID-19 = details: anti-C5a antibody; cited from earlier work
recombinant human C5a [8] = target: T2, recombinant human C5a; experiment: circular dichroism titration + other fluorescence titration; remark: listed apart in the source
C5aR1 = details: cited from earlier work

With `C[C@]12C=CC(=O)C=C1CC[C@@H]1[C@@H]2C(=O)C[C@@]2(C)[C@H]1CC[C@]2(O)C(=O)CO` [PDN, prednisone] as the molecule, how does the “response of PDN-preincubated C5a to SR3 compared to free C5a” value (C5a) read?
The value was “comparatively weaker response”.

Which results are given for “SR1: native ECL2 sequence of C5aR1 (Tyr174-Arg198), acylated and amidated, carrying Cys188/Ser mutation (acyl-YRVVREEYFPPKVLSGVDYSHDKRR-NH2; reading uncertain)”?
CD response, C5a preincubated with SR3, 0.5 μM SR1 (recombinant human C5a [1]; 0.1 μM C5a + 0.5 μM SR3, PBS, 25 °C, 0.5 μM SR1): substantially enhanced the CD signal; CD response, C5a preincubated with SR3, 1 μM SR1 (vs 0.5 μM) (recombinant human C5a [1]; 0.1 μM C5a + 0.5 μM SR3, PBS, 25 °C, 1 μM SR1): did not change further; CD response, C5a preincubated with SR4 (recombinant human C5a [1]; 0.1 μM C5a + 0.5 μM SR4, compared to the C5a–SR3/C5a–SR5 system): relatively strong conformational response; fluorescence response, C5a preincubated with SR3 or SR5 (recombinant human C5a [2]; 0.1 μM C5a + 0.5 μM SR3 or SR5): consistent with the observation made in the CD; also recorded: modest change in fluorescence intensity; fluorescence response, C5a preincubated with SR4 (recombinant human C5a [2]; 0.1 μM C5a + 0.5 μM SR4): quenched appreciably; CD signature of free ECL2 peptide [3]: twisted short-stranded β-hairpin-like conformation

With SR4 (MASFNYTTPAYGHYAAKATLDLNTPVAK) as the molecule, how does the “change of CD signal / conformation of C5a” value (recombinant human C5a [4]; 0.1 μM C5a, 0-1 μM peptide, PBS pH ∼ 7.4, 25 °C) read?
The value was “robust conformational alteration”.

What about the “binding affinity toward C5a in words” value (recombinant human C5a [4]; CD and fluorescence titration studies taken together (A1 and A2)) of the same molecule?
The value was “could not be obtained reliably; also recorded: did not demonstrate a quantifiable binding affinity”.

And the “effect of alanine mutations on conformational ordering” value [5]?
Its value is “can potentially affect the overall conformational ordering”.

What about the intrinsic fluorescence [6] of the same molecule?
The intrinsic fluorescence was “very negligible”.

B1: SR1, ECL2 peptide of C5aR1 (Tyr174-Arg198) (peptide, UniProt P21730 174-198, looked up)
peptide: acyl-YRVVREEYFPPKVLSGVDYSHDKRR-NH2
modifications: reading uncertain
Does B1 bind (recombinant human C5a [7])?
Result: binds

B2: Vilobelimab: anti-C5a antibody (antibody, chains of the INN, looked up, V domains shown)
VH: QVQLQQSGPQLVRPGTSVKISCKASGYSFTTFWMDWVKQRPGQGLEWIGRIDPSDSESRLDQRFKDRATLTVDKSSSTVYMQLSSPTSEDSAVYYCARGNDGYYGFAYWGQGTLVTVSS
VL: DIVLTQSPASLAVSLGQRATISCKASQSVDYDGDSYMKWYQQKPGQPPKLLIYAASNLQSGIPARFSGSGSGTDFTLNIHPVEEEDAATYYCQQSNEDPYTFGGGTKLEIK
For B2, which “outcome in COVID-19 treatment” value (COVID-19) is on record?
The value was “favorable outcome”.

B3: SR3, native NT-peptide of C5aR1 (Met1-Lys28) (peptide, UniProt P21730 1-28, looked up)
peptide: MDSFNYTTPDYGHYDDKDTLDLNTPVDK
For B3, which Kd (recombinant human C5a [8]) is on record?
Its Kd is 126 to 193 nM.

B4: SR5, Tyr/Ala mutant NT-peptide of C5aR1 (Met1-Lys28) (peptide, UniProt P21730 1-28, looked up)
peptide: MDSFNATTPDAGHADDKDTLDLNTPVDK
With B4 as the molecule, how does the Kd (recombinant human C5a [8]) read?
The Kd was 105 to 123 nM.

B5: C5a: cationic proinflammatory glycoprotein, complement anaphylatoxin; ligand of C5aR1 (protein)
chain: T1 sequence (P01031 678-751 limits assumed)
For B5, which “potency toward C5aR1” value (C5aR1) is on record?
The value was “nanomolar to picomolar potency”.

What about the “potency toward C5aR1” value (C5aR1; native-like conditions) of the same molecule?
The value was “picomolar–nanomolar potency”.
